Measurements taken from ChEMBL document CHEMBL1156167 (Bioorg Med Chem Lett, 2010).
Calls of active or inactive are those of the source. No cut-off for these calls is given here.

Key:
[1] = target: T1, Sphingosine 1-phosphate receptor 1 (Homo sapiens, UniProt P21453); assay: Displacement of [33P]sphingosine-1-phosphate from human S1P1 receptor expressed in HEK293T cells after 60 mins by scintillation counting; format: cell-based, HEK-293T
[2] = target: T2, Sphingosine 1-phosphate receptor 3 (Homo sapiens, UniProt Q99500); assay: Displacement of [33P]sphingosine-1-phosphate from human S1P3 receptor expressed in HEK293T cells after 60 mins by scintillation counting; format: cell-based, HEK-293T
T2 sequence (Q99500 whole entry): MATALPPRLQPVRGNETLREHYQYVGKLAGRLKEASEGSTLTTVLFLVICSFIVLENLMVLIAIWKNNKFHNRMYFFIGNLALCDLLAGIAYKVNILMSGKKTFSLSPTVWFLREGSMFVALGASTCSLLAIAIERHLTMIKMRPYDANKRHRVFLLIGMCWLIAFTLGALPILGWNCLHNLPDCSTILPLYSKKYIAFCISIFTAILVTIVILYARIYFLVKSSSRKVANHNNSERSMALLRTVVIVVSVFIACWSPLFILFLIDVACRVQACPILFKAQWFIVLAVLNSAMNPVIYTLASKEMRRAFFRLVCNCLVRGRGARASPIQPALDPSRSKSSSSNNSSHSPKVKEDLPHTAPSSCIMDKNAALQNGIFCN

[3] = tested on: Mus musculus; assay: Immunomodulatory activity in C57BL/6 mouse assessed as induction of lymphopenia at 10 mg/kg, po after 6 hrs by complete blood count analysis; format: functional
Outline: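 Pro-drug alcohol given to mouse as a single oral dose of 10 mg/kg. Redistribution of circulating lymphocytes was measured 6 h post-dose and reported as percent lymphopenia.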

[4] = tested on: Mus musculus; assay: Metabolic stability in C57BL/6 mouse assessed as alcohol pro-drug to phosphate drug conversion at 10 mg/kg, po after 6 hrs; format: ADME, organism-based; design: dose 10 mg/kg, route oral; conditions: in vivo
Outline: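 Alcohol pro-drug dosed orally to mouse at 10 mg/kg. At 6 h, the amount converted in vivo to the phosphate was determined and expressed as percent conversion of alcohol to phosphate.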

[5] = target: T3, Sphingosine 1-phosphate receptor 4 (Homo sapiens, UniProt O95977); assay: Displacement of [33P]sphingosine-1-phosphate from human S1P4 receptor expressed in HEK293T cells after 60 mins by scintillation counting; format: cell-based, HEK-293T
T3 sequence (O95977 whole entry): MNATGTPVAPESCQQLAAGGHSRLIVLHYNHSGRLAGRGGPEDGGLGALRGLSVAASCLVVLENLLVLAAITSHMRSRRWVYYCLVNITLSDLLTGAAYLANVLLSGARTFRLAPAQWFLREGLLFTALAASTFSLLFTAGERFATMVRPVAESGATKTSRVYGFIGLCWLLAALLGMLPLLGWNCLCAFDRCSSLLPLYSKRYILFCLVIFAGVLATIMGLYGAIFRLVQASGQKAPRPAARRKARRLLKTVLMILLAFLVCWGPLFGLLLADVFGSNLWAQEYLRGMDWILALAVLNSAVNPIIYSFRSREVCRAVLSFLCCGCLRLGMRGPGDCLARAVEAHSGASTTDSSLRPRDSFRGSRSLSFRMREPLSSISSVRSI

[6] = target: Sphingosine 1-phosphate receptor 5 (Homo sapiens, UniProt Q9H228); assay: Displacement of [33P]sphingosine-1-phosphate from human S1P5 receptor expressed in HEK293T cells after 60 mins by scintillation counting; format: cell-based, HEK-293T
Sphingosine 1-phosphate receptor 5, sequence (Q9H228 whole entry): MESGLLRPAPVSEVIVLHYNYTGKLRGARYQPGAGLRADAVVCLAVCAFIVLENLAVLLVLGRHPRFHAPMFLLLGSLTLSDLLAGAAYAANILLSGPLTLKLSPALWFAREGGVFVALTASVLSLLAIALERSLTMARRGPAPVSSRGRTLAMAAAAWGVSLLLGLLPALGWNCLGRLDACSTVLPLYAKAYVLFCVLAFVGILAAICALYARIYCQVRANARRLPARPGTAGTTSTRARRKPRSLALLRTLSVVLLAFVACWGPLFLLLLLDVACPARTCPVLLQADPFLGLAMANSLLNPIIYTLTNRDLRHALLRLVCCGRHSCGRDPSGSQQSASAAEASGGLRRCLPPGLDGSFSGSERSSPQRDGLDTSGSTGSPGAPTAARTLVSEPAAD

[7] = species: Homo sapiens; assay: Selectivity ratio of IC50 for human S1P3 receptor to IC50 for human S1P1 receptor by [33P]sphingosine-1-phosphate displacement assay
[8] = species: Homo sapiens; assay: Selectivity ratio of EC50 for human S1P3 receptor to EC50 for human S1P1 receptor by gamma-[35S]GTP binding assay; format: functional
[9] = target: T1, Sphingosine 1-phosphate receptor 1; assay: Agonist activity at human S1P1 receptor expressed in HEK293T cells assessed as stimulation of gamma-[35S]GTP binding after 30 mins by scintillation counting
[10] = target: T2, Sphingosine 1-phosphate receptor 3; assay: Agonist activity at human S1P3 receptor expressed in HEK293T cells assessed as stimulation of gamma-[35S]GTP binding after 30 mins by scintillation counting
[11] = tested on: Mus musculus; assay: Immunomodulatory activity in C57BL/6 mouse assessed as induction of lymphopenia at 0.3 to 10 mg/kg, po after 6 hrs by complete blood count analysis; format: functional, organism-based
Outline: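 Mouse given a single oral dose of the pro-drug alcohol at 0.3, 1.0, 3.0 or 10.0 mg/kg alongside a vehicle group. Circulating lymphocyte redistribution was measured 6 h post-dose and expressed as lymphopenia relative to vehicle.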

[12] = target: T1, Sphingosine 1-phosphate receptor 1; assay: Ratio of compound IC50 to PPI-4667-P IC50 for human S1P1 receptor expressed in HEK293T cells; format: cell-based; conditions: HEK-293T

T1 sequence (P21453 whole entry): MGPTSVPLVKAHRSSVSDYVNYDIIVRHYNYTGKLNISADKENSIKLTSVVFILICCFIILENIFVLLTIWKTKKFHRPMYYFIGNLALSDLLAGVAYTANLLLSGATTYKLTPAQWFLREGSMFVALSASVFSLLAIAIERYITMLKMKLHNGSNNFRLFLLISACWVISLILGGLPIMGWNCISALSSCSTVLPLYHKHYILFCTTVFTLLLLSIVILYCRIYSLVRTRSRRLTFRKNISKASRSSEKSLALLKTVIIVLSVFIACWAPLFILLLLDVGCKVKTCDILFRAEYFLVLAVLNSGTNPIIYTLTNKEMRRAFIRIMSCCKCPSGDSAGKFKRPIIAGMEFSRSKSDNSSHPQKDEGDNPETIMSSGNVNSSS

Row | SMILES | IC50 [1] | IC50 [2] | Ratio IC50 [7] | EC50 [9] | EC50 [10] | other results
1 | CNC(=O)c1cc(NC(=O)[C@@](C)(N)COP(=O)(O)O)ccc1OCCc1ccc(-c2ccccc2)cc1 | 500 nM | > 1000 nM |  |  |  | 
2 | C[C@](N)(CO)C(=O)Nc1ccc(C(=O)CCc2ccc(-c3ccccc3)cc2)cc1 |  |  |  |  |  | Activity [3]: 84%; Activity [4]: 40%
3 | C[C@](N)(COP(=O)(O)O)C(=O)Nc1ccc(OCCc2ccc(-c3ccccc3)cc2)c(C(=O)O)c1 | > 10000 nM | > 10000 nM |  |  |  | 
4 | C[C@](N)(COP(=O)(O)O)C(=O)Nc1ccc(OCCc2ccc(-c3ccccc3)cc2)cc1 |  |  | 190 | 0.52 nM | 120 nM | IC50 [5]: 10.3 nM; IC50 [6]: 43.6 nM; Ratio EC50 [8]: 231
5 | C[C@](N)(COP(=O)(O)O)C(=O)Nc1ccc(OCCc2ccc(-c3ccccc3)cc2)c(C(N)=O)c1 | 150 nM | > 1000 nM |  |  |  | 
6 | C[C@](N)(COP(=O)(O)O)c1nc(-c2ccc(OCc3ccc(-c4ccccc4)cc3)cc2)c[nH]1 |  |  | 19 | 2.2 nM | 54.8 nM | Ratio EC50 [8]: 25
7 | C[C@](N)(COP(=O)(O)O)c1nc(-c2ccc(OCc3ccc(-c4ccccc4)cc3)c(C(F)(F)F)c2)c[nH]1 | 0.23 nM | 2000 nM | 8700 | 1.62 nM | > 3000 nM | Activity [3]: 85%; IC50 [5]: 4.4 nM; IC50 [6]: 9.6 nM; Activity [4]: 70.1%; Ratio EC50 [8]: > 1850
8 | C[C@](N)(CO)c1nc(-c2ccc(OCc3ccc(-c4ccccc4)cc3)c(C(F)(F)F)c2)c[nH]1 |  |  |  |  |  | Activity [11]: Active
9 | C[C@](N)(COP(=O)(O)O)C(=O)Nc1ccc(OCCc2ccc(-c3ccccc3)cc2)c(C(F)(F)F)c1 | 0.24 nM | 4500 nM | 18800 | 1.44 nM | > 3000 nM | IC50 [5]: 3.4 nM; IC50 [6]: 87.2 nM; Ratio EC50 [8]: > 2080
10 | C[C@](N)(CO)C(=O)Nc1ccc(C(=O)NCc2ccc(-c3ccccc3)cc2)cc1 |  |  |  |  |  | Activity [3]: 32%
11 | C[C@](N)(COP(=O)(O)O)C(=O)Nc1ccc(OCCc2ccc(-c3ccccc3)cc2)c(C#N)c1 | 3.4 nM | 2000 nM | 588 |  |  | Ratio IC50 [12]: 3
12 | C[C@](N)(COP(=O)(O)O)C(=O)Nc1ccc(OCCc2ccc(-c3ccccc3)cc2)c(Br)c1 | 1.3 nM | 1000 nM | 769 |  |  | 
13 | C[C@](N)(COP(=O)(O)O)C(=O)Nc1ccc(OCCc2ccc(-c3ccccc3)cc2)c(Cl)c1 | 0.8 nM | 285 nM | 356 |  |  | 
14 | Cc1cc(NC(=O)[C@@](C)(N)COP(=O)(O)O)ccc1OCCc1ccc(-c2ccccc2)cc1 | 6 nM | 3250 nM | 542 |  |  | 
15 | C[C@](N)(CO)C(=O)Nc1ccc(OCCc2ccc(-c3ccccc3)cc2)cc1 |  |  |  |  |  | Activity [4]: 14%
16 | C[C@](N)(CO)C(=O)Nc1ccc(SCCc2ccc(-c3ccccc3)cc2)cc1 |  |  |  |  |  | Activity [3]: 21%
17 | C[C@](N)(COP(=O)(O)O)C(=O)Nc1ccc(OCCc2ccc(-c3ccccc3)cc2)cc1C(F)(F)F | 6.4 nM | 700 nM | 109 |  |  | 
18 | C[C@](N)(COP(=O)(O)O)c1nc(-c2ccc(OCCc3ccc(-c4ccccc4)cc3)c(C(F)(F)F)c2)c[nH]1 | 9.4 nM | > 100000 nM | > 10000 | 22.4 nM | > 3000 nM | Activity [3]: 64%; IC50 [5]: 6.5 nM; IC50 [6]: 184 nM; Activity [4]: 6.8%; Ratio EC50 [8]: > 134
19 | CCCCCCCCCCCCC/C=C/[C@@H](O)[C@@H](N)COP(=O)(O)O | 0.78 nM | 0.92 nM |  | 5.6 nM | 2.4 nM | IC50 [5]: 1.04 nM
20 | C[C@](N)(COP(=O)(O)O)C(=O)Nc1ccc(C(=O)CCc2ccc(-c3ccccc3)cc2)cc1 | 4.14 nM | 3800 nM | 917 | 18.3 nM | > 3000 nM | IC50 [5]: 13.1 nM; IC50 [6]: 1360 nM; Ratio EC50 [8]: > 164
21 | COC(=O)c1cc(NC(=O)[C@@](C)(N)COP(=O)(O)O)ccc1OCCc1ccc(-c2ccccc2)cc1 | 21 nM | > 10000 nM | > 476 |  |  | 
